Calls of active or inactive are those of the source. The calls are words filed in the database; no cut-off is given here.
What was measured:
[1] = system: Mus musculus; assay: Protective effect against adenine-induced chronic renal failure in Kunming mouse assessed as nephridial SOD levels at 100 mg/kg, ig qd administered for 4 successive weeks with haikunshenxi capsule by hydroxylamine method (reference value: 30.45 +/- 1.12 U/mg); format: functional
[2] = system: Mus musculus; assay: Protective effect against adenine-induced chronic renal failure in Kunming mouse assessed as nephridial TNF-alpha levels at 100 mg/kg, ig qd administered for 4 successive weeks with haikunshenxi capsule (reference value: 250.15 +/- 8.10 pg/ml); format: functional
[3] = system: Mus musculus; assay: Protective effect against adenine-induced chronic renal failure in Kunming mouse assessed as kidney index at 200 mg/kg, ig qd administered for 4 successive weeks with haikunshenxi capsule measured 24 hrs post last dose (reference value: 1.94 +/- 0.03 mg/g); format: functional
Outline: (§1)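 Male Kunming mice (20 ± 5 g) were housed on a 12 h light/dark cycle at 18–20 °C. Chronic renal failure was induced by long-term dietary adenine. The melanin was given orally at 100 or 200 mg kg–1, alone or with Haikunshenxi capsule as positive drug, with ten mice per group. Weight growth rate (%) and kidney index (mg g–1) were recorded.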

[4] = system: Mus musculus; assay: Protective effect against adenine-induced chronic renal failure in Kunming mouse assessed as nephridial MDA levels at 100 mg/kg, ig qd administered for 4 successive weeks with haikunshenxi capsule by thiobarbituric acid method (reference value: 5.05 +/- 0.15 nmol/ml); format: functional
[5] = system: Mus musculus; assay: Protective effect against adenine-induced chronic renal failure in ig dosed Kunming mouse assessed as increase in nephridial SOD levels administered as qd for 4 successive weeks by hydroxylamine method; format: functional, organism-based
Outline: (§2)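 Male Kunming mice (20 ± 5 g) given dietary adenine to induce CRF, then dosed orally at 100 or 200 mg kg–1, with or without Haikunshenxi capsule; n = 10 per group. Kidney homogenate assayed for SOD and CAT (U mg–1 protein), GSH-Px (U L–1), GSH (mg g–1 protein) and MDA (nmol mL–1).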

[6] = system: Mus musculus; assay: Protective effect against adenine-induced chronic renal failure in Kunming mouse assessed as nephridial GSH levels at 100 mg/kg, ig qd administered for 4 successive weeks by colorimetric method (reference value: 3.05 +/- 0.11 mg/g); format: functional
[7] = system: Mus musculus; assay: Protective effect against adenine-induced chronic renal failure in Kunming mouse assessed as nephridial TNF-alpha levels at 200 mg/kg, ig qd administered for 4 successive weeks (reference value: 250.15 +/- 8.10 pg/ml); format: functional
[8] = system: Mus musculus; assay: Protective effect against adenine-induced chronic renal failure in ig dosed Kunming mouse assessed as decrease in nephridial iNOS levels administered as qd for 4 successive weeks; format: functional, organism-based
Outline: (§3)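 CRF model made by chronic dietary adenine in male Kunming mice (20 ± 5 g); oral dosing at 100 or 200 mg kg–1, alone or with Haikunshenxi capsule; ten mice per group. Kidney tissue TNF-α, IL-1β and IL-6 measured as pg per mg protein, and iNOS activity as U mg–1 protein.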

[9] = system: Mus musculus; assay: Protective effect against adenine-induced chronic renal failure in ig dosed Kunming mouse assessed as decrease in blood urea nitrogen levels in serum administered as qd for 4 successive weeks with haikunshenxi capsule by diacetyl oxime method; format: functional, organism-based
Outline: (§4)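 Adenine-fed CRF model in male Kunming mice (20 ± 5 g) housed at 18–20 °C on a 12 h light/dark cycle. Oral dosing at 100 or 200 mg kg–1, with or without Haikunshenxi capsule; ten mice per group. Serum creatinine, BUN, total protein and albumin measured, each group compared with the model group.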

[10] = system: Mus musculus; assay: Protective effect against adenine-induced chronic renal failure in Kunming mouse assessed as nephridial iNOS levels at 100 mg/kg, ig qd administered for 4 successive weeks (reference value: 1.98 +/- 0.12 U/mg); format: functional
[11] = system: Mus musculus; assay: Protective effect against adenine-induced chronic renal failure in Kunming mouse assessed as reduction in renal tubular atrophy at 200 mg/kg, ig qd administered for 4 successive weeks with haikunshenxi capsule by haematoxylin and eosin dye-based optical microscopic method; format: functional, organism-based
Outline: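 Kidneys were taken from male Kunming mice given an adenine diet plus oral melanin (100 or 200 mg kg–1), with or without Haikunshenxi capsule, ten per group. Histological sections were examined at 400× for glomeruli, tubules, adenine crystals, tubular atrophy and interstitial fibrosis.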

[12] = system: Mus musculus; assay: Protective effect against adenine-induced chronic renal failure in ig dosed Kunming mouse assessed as increase in albumin levels in serum administered as qd for 4 successive weeks by bromocresol green colorimetric method; format: functional, organism-based; outline: as §4
[13] = system: Mus musculus; assay: Protective effect against adenine-induced chronic renal failure in Kunming mouse assessed as kidney index at 100 mg/kg, ig qd administered for 4 successive weeks with haikunshenxi capsule measured 24 hrs post last dose (reference value: 1.94 +/- 0.03 mg/g); format: functional; outline: as §1
[14] = system: Mus musculus; assay: Protective effect against adenine-induced chronic renal failure in Kunming mouse assessed as nephridial CAT levels at 100 mg/kg, ig qd administered for 4 successive weeks by visible spectrometry method (reference value: 44.13 +/- 1.25 U/mg); format: functional
[15] = system: Mus musculus; assay: Protective effect against adenine-induced chronic renal failure in ig dosed Kunming mouse assessed as decrease in nephridial TNF-alpha levels administered as qd for 4 successive weeks; format: functional, organism-based; outline: as §3
[16] = system: Mus musculus; assay: Protective effect against adenine-induced chronic renal failure in Kunming mouse assessed as kidney index at 100 mg/kg, ig qd administered for 4 successive weeks measured 24 hrs post last dose (reference value: 1.94 +/- 0.03 mg/g); format: functional; outline: as §1
[17] = system: Mus musculus; assay: Protective effect against adenine-induced chronic renal failure in ig dosed Kunming mouse assessed as reduction in kidney index administered as qd for 4 successive weeks measured 24 hrs post last dose
[18] = system: Mus musculus; assay: Protective effect against adenine-induced chronic renal failure in ig dosed Kunming mouse assessed as decrease in nephridial IL-6 levels administered as qd for 4 successive weeks with haikunshenxi capsule; format: functional, organism-based; outline: as §3
[19] = system: Mus musculus; assay: Protective effect against adenine-induced chronic renal failure in Kunming mouse assessed as weight growth rate at 100 mg/kg, ig qd administered for 4 successive weeks with haikunshenxi capsule measured 24 hrs post last dose (reference value: 32.42 +/- 1.43%); format: functional
Outline: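 Male Kunming mice (20 ± 5 g) kept on a 12 h light/dark cycle at 18–20 °C on a standard diet. CRF induced by chronic dietary adenine. Test material given orally at 100 or 200 mg kg–1, alone or with Haikunshenxi capsule, alongside normal, model and capsule-only groups; ten mice per group. Weight growth rate recorded in %, kidney index in mg g–1.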

[20] = system: Mus musculus; assay: Protective effect against adenine-induced chronic renal failure in ig dosed Kunming mouse assessed as decrease in nephridial MDA levels administered as qd for 4 successive weeks with haikunshenxi capsule by thiobarbituric acid method; format: functional, organism-based; outline: as §2
[21] = system: Mus musculus; assay: Protective effect against adenine-induced chronic renal failure in Kunming mouse assessed as nephridial iNOS levels at 200 mg/kg, ig qd administered for 4 successive weeks with haikunshenxi capsule (reference value: 1.98 +/- 0.12 U/mg); format: functional
[22] = system: Mus musculus; assay: Protective effect against adenine-induced chronic renal failure in ig dosed Kunming mouse assessed as decrease in blood urea nitrogen levels in serum administered as qd for 4 successive weeks by diacetyl oxime method; format: functional, organism-based; outline: as §4
[23] = system: Mus musculus; assay: Protective effect against adenine-induced chronic renal failure in ig dosed Kunming mouse assessed as decrease in nephridial iNOS levels administered as qd for 4 successive weeks with haikunshenxi capsule; format: functional, organism-based; outline: as §3

SMILES: Cc1c(=O)c(=O)c2c3c[nH]c4c(C)c(=O)c(=O)c(c5c[nH]c1c52)c43
- Activity [1]: 46.52 U/mg
- Activity [2]: 98.13 pg/mL
- Activity [3]: 1.13 mg/g
- Activity [4]: 3.05 nmol/mL
- Activity [5]: Dose-dependent effect
- Activity [6]: 4.19 mg/g
- Activity [7]: 168.32 pg/mL
- Activity [8]: Dose-dependent effect
- Activity [9]: Dose-dependent effect
- Activity [10]: 1.79 U/mg
- Activity [11]: Active
- Activity [12]: Dose-dependent effect
- Activity [13]: 1.18 mg/g
- Activity [14]: 60.53 U/mg
- Activity [15]: Dose-dependent effect
- Activity [16]: 1.72 mg/g
- Activity [17]: Dose-dependent effect
- Activity [18]: Dose-dependent effect
- Activity [19]: 54.34%
- Activity [20]: Dose-dependent effect
- Activity [21]: 0.68 U/mg
- Activity [22]: Dose-dependent effect
- Activity [23]: Dose-dependent effect

From ChEMBL document CHEMBL4257441, “Protection effect of intracellular melanin from Lachnum YM156 and Haikunshenxi capsule combination on adenine-induced chronic renal failure in mice” (Medchemcomm, 2017)
